Where “and” joins values, the source holds several entries; their conditions need not be identical. Equal values may be shown once. Read-outs that look alike come from different tables or passages of the source.
How the values were obtained:
[1] = Population pharmacokinetic analysis; assay type: in vivo, human
How it was run: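 Oral dosing at 0.5–15 mg twice daily in UC patients, excluding creatinine clearance <40 mL/min. Predose and postdose plasma samples were stored at about –20°C and assayed by a validated method (LOQ 0.100 ng/mL). One-compartment model with first-order absorption, with or without lag. Exponential IIV on CL/F and V/F; IOV on Ka. Separate proportional residual errors for >8 h and ≤8 h postdose. FOCE with interaction; nonparametric bootstrap, 1000 runs.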

[2] = cited from earlier work
[3] = cited from earlier work; remark: listed apart in the source
JAK1 = details: in vitro assays; cited from earlier work
[4] = final model, table: estimate (RSE%), text: estimate (95%CI bootstrap)
[5] = fraction of the reference category (male)

CL/F, typical estimate ([1]; base model): 25.0 L/h | IIV (%CV) for CL/F ([1]; base model): 25.2% | IOV (%CV) for Ka ([1]; base model): 192.4% | Ka ([1]; base model): 9.9 h⁻¹ | V/F, typical estimate ([1]; base model): 111 L | CL/F, bootstrap median ([1]; bootstrap of final model): 26.3 L/h | IIV for CL/F, bootstrap ([1]; bootstrap of final model): 22.2% | Ka, bootstrap median ([1]; bootstrap of final model): 9.86 h⁻¹ | Lag time, bootstrap median ([1]; bootstrap of final model): 0.236 (NA) h | V/F, bootstrap median ([1]; bootstrap of final model): 115.5 (NA) L | IOV for Ka, bootstrap ([1]; bootstrap of final model, IOV instead of IIV (footnote b)): 191.9% | Dose proportionality of exposure ([1]; dose range 0.5-15 mg twice daily): dose‐proportional increase | Lower CL/F, Asian compared with non-Asian patients ([1]; final model prediction): 6.8% | Lower CL/F, baseline creatinine clearance 60 mL/min compared to 108.7 mL/min ([1]; final model prediction): 19% | Lower CL/F, females compared with males ([1]; final model prediction): 13.2% | Lower V/F, female compared with male patients ([1]; final model prediction): 15.5% | Lower V/F, patient aged 80 years compared with 40 years ([1]; final model prediction): 7.7% | Lower V/F, patient weighing 53 kg relative to 72.0 kg ([1]; final model prediction, 10th percentile of weight): approximately 16.4% | Higher V/F, patient weighing 95 kg relative to 72.0 kg ([1]; final model prediction, 90th percentile of weight): ~17.6% | IIV (%CV) for CL/F ([1]; final model, table: IIV (RSE%)): 22% and 22.2% and 22.2 (7.7) % | IOV (%CV) for Ka ([1]; final model, table: IOV (RSE%)): 191.8% and 191.8 (7.0) % | Ka (first-order absorption rate constant), typical estimate [1, 4]: 9.9 (7.1) h^−1 | Lag time [1, 4]: 0.236 (0.52) h | Covariate parameter estimate: Female on CL/F [1, 5]: 0.868 | Covariate parameter estimate: Female on V/F [1, 5]: 0.845 | Covariate parameter estimate: Asian on CL/F ([1]; fraction of the reference category (non-Asian)): 0.932 | Vd/F ([1]; human, plasma, oral): 116 L | half-life ([1]; human, plasma, oral, Derived elimination half-life (t½), final model, patients with UC): 3.05 h | half-life ([1]; human, plasma, oral, Derived elimination t½, base model): ~3.05 h | Covariate parameter estimate: Age on V/F ([1]; power function exponent, normalized to 40.0 years): –0.116 | Covariate parameter estimate: BCCL on CL/F ([1]; power function exponent, normalized to 108.7 mL/min): 0.354
SMILES: C[C@@H]1CCN(C(=O)CC#N)C[C@@H]1N(C)c1ncnc2[nH]ccc12 [tofacitinib]
CL/F (apparent oral clearance), typical estimate ([1]; final model, reference individual: non-Asian male, 72.0 kg, 40.0 years, baseline creatinine clearance 108.7 mL/min, table: estimate (RSE%), text: estimate (95%CI bootstrap)): 26.3 L/h and 26.3 (25.5–27.2) L/h and 26.3 (1.2) L/h | Covariate parameter estimate: Body weight on V/F ([1]; power function exponent, normalized to 72.0 kg): 0.585 | Share of clearance due to renal elimination [2]: 30% | Mean terminal-phase half-life (t½) ([2]; healthy volunteers): approximately 3.2 h | Time of peak plasma concentration after oral administration ([2]; healthy volunteers): approximately 1 hour (h) | Share of clearance via hepatic metabolism ([2]; primarily via cytochrome P450 3A4): 70% | AUC higher than in healthy individuals ([3]; mild renal impairment): 37% | AUC higher than in healthy individuals ([3]; moderate renal impairment): 43% | AUC higher than in healthy individuals ([3]; severe renal impairment): 123% | Inhibitory potency for JAK1 (JAK1): potent inhibitor

From paper PMC7986169 (Clinical Pharmacology in Drug Development, 2021)
